# In ChEMBL document CHEMBL1136004, “Ethyl (3S,4aR,6S,8aR)-6-(4-ethoxycar- bonylimidazol-1-ylmethyl)decahydroiso-quinoline-3-carboxylic ester: a prodrug of a GluR5 kainate receptor antagonist active in two animal models of acute migraine” (J Med Chem, 2002):
# Legend:
# [1] = target: Glutamate receptor ionotropic, kainate 1 (Homo sapiens) (UniProt P39086); assay: Ability to displace binding of [3H]KA to recombinant human Ionotropic glutamate receptor ionotropic kainate 1
# Glutamate receptor 1 = Glutamate receptor 1 (Homo sapiens, UniProt P42261); assay: Ability to displace binding of [3H]AMPA to recombinant human Ionotropic glutamate receptor AMPA 1
# In short: (§1)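 Radioligand displacement with [3H]AMPA on membranes from HEK 293 cells expressing the cloned human AMPA receptor subunit. Ki (μM) reported as the mean ± SEM of at least three determinations.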
# Glutamate receptor 3 = Glutamate receptor 3 (Homo sapiens, UniProt P42263); assay: Ability to displace binding of [3H]AMPA to recombinant human Ionotropic glutamate receptor AMPA 3
# In short: as §1
# [2] = target: T1, Glutamate receptor ionotropic, kainate 2 (Homo sapiens, UniProt Q13002); assay: Ability to displace binding of [3H]KA to recombinant human KA receptor Ionotropic glutamate receptor ionotropic kainate 2 expressed in EK 293 cell membranes
# In short: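 Displacement of [3H]KA binding on membranes from HEK 293 cells expressing the recombinant human kainate receptor subunit. Ki (μM) given as the mean ± SEM from at least three determinations.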
# [3] = target: T1, Glutamate receptor ionotropic, kainate 2; assay: Ability to displace binding of [3H]KA to recombinant human KA receptor Ionotropic glutamate receptor ionotropic kainate 2
# Glutamate receptor 2 = Glutamate receptor 2 (Homo sapiens, UniProt P42262); assay: Ability to displace binding of [3H]AMPA to recombinant human Ionotropic glutamate receptor AMPA 2
# [4] = target: Glutamate receptor ionotropic, kainate 3 (Homo sapiens) (UniProt Q13003); assay: Ability to displace binding of [3H]KA to recombinant human KA receptor Ionotropic glutamate receptor ionotropic kainate 3
# Glutamate receptor 4 = Glutamate receptor 4 (Homo sapiens, UniProt P48058); assay: Ability to displace binding of [3H]AMPA to recombinant human Ionotropic glutamate receptor AMPA 4
# In short: as §1
# [5] = Compound was administered orally 1 h prior to trigeminal stimulation and was evaluated for the decrease extravasation
# Sequence of Glutamate receptor 1 (P42261 whole entry): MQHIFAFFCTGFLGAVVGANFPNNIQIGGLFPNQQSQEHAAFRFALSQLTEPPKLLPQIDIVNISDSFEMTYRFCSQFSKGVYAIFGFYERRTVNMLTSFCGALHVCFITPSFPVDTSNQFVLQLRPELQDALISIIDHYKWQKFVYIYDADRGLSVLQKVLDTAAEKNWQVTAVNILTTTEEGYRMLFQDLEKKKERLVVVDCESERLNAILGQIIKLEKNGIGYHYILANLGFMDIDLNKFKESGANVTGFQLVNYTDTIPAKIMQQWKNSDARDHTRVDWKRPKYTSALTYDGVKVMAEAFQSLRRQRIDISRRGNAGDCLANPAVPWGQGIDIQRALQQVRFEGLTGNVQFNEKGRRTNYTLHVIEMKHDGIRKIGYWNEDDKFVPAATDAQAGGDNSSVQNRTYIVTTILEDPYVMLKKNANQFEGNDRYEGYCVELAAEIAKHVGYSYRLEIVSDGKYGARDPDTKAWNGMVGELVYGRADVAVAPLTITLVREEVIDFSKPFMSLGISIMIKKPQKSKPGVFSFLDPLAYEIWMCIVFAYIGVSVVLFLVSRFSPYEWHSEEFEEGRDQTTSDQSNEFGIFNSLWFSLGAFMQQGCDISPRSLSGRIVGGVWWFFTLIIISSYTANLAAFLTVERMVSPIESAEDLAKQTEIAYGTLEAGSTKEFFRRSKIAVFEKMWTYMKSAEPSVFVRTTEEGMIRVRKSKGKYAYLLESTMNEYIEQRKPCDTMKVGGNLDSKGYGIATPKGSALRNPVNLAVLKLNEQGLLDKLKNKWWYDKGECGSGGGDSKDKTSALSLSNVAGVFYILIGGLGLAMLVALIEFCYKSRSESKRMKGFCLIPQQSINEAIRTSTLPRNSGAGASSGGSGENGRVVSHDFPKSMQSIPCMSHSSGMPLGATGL
# T1 sequence (Q13002 whole entry): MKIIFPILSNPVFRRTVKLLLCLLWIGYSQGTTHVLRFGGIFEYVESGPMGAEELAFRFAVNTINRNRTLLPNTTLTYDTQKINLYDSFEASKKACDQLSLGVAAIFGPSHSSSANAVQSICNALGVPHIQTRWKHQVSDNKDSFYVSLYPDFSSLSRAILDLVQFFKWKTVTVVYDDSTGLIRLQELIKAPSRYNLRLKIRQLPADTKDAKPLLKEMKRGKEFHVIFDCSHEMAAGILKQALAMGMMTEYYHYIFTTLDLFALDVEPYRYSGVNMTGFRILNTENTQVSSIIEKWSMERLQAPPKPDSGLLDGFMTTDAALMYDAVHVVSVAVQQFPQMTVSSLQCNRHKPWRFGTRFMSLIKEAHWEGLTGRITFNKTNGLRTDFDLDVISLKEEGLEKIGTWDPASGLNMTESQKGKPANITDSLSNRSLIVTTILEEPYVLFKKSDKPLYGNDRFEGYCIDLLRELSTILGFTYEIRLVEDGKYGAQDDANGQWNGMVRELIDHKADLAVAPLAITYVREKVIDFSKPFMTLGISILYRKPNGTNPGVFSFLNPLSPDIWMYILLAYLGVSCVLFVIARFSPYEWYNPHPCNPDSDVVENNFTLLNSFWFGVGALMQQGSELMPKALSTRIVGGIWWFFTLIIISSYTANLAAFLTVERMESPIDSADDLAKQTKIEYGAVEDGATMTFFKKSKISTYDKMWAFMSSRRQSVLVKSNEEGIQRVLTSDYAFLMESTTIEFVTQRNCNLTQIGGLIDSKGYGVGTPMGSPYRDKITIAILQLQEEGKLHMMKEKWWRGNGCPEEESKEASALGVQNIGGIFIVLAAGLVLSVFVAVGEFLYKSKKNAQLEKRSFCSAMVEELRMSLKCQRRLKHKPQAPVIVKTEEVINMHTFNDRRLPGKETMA
# Sequence of Glutamate receptor 3 (P42263 whole entry): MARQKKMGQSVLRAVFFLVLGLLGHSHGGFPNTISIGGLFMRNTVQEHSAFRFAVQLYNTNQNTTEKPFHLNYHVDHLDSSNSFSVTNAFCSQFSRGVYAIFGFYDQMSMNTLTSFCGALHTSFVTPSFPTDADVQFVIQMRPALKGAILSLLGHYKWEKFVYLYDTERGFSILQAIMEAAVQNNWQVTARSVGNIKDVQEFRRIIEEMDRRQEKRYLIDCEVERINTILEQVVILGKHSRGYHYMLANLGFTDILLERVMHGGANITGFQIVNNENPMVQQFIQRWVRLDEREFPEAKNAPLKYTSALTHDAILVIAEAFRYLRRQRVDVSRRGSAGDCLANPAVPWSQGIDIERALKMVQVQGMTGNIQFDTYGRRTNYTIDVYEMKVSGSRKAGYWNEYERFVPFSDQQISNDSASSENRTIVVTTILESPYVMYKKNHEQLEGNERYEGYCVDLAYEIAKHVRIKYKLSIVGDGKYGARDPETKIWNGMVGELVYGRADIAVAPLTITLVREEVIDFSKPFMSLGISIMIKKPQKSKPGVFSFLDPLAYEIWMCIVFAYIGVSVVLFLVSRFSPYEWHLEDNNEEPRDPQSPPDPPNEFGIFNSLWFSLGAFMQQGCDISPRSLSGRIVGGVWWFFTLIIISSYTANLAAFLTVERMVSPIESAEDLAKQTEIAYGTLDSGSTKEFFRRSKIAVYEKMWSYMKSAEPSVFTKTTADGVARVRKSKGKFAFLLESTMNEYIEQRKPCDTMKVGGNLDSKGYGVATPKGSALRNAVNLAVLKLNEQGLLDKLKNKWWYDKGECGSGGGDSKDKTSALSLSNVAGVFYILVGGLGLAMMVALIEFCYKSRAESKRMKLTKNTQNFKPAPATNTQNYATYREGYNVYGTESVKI
# Sequence of Glutamate receptor 4 (P48058 whole entry): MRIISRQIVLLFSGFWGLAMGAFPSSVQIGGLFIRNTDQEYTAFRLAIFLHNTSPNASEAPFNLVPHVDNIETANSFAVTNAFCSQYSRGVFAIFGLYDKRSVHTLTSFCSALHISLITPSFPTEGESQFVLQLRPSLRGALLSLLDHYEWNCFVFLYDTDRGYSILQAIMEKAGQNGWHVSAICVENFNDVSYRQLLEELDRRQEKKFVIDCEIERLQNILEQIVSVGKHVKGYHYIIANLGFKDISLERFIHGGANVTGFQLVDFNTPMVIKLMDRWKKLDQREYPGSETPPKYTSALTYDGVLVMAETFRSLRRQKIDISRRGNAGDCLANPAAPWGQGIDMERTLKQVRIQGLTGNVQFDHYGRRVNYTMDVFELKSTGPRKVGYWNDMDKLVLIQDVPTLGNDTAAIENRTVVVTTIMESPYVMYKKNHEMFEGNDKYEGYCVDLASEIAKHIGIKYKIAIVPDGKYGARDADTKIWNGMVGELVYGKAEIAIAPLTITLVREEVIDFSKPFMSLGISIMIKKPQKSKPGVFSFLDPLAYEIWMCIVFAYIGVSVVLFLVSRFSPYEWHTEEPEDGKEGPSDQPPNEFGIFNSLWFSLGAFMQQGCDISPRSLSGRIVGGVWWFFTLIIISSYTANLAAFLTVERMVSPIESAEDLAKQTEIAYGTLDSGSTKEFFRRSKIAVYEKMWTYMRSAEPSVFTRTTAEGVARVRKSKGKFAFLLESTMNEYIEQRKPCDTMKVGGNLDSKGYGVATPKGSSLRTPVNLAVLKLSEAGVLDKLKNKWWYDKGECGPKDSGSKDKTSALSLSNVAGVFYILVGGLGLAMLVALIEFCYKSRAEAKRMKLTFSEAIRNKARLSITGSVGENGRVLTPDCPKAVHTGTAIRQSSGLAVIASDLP
# Sequence of Glutamate receptor 2 (P42262 whole entry): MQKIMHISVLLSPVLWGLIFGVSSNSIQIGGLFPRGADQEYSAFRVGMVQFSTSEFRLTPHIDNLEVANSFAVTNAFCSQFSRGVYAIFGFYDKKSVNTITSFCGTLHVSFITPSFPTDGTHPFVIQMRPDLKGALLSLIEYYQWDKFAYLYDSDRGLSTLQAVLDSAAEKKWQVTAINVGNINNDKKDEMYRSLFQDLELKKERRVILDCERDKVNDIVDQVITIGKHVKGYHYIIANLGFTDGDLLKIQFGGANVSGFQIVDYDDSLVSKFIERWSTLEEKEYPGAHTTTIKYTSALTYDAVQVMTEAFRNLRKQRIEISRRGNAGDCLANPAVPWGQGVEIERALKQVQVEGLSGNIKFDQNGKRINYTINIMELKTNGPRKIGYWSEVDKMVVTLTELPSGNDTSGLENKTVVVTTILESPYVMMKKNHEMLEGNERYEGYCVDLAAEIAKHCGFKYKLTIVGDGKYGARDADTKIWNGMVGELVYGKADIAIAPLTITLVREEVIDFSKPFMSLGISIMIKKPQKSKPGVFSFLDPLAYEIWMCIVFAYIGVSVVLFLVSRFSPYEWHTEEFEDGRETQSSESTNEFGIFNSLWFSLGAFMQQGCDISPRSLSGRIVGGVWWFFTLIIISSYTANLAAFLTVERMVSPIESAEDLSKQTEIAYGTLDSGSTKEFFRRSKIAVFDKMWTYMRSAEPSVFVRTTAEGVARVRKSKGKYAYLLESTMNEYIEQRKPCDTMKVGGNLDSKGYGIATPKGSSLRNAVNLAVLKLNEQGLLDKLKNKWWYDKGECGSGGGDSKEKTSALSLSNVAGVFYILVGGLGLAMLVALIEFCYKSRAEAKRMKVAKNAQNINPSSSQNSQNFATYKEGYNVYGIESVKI
Structure (SMILES),Ki [1],Ki (Glutamate receptor 1),Ki (Glutamate receptor 3),Ki [2],Ki [3],Ki (Glutamate receptor 2),Ki [4],Ki (Glutamate receptor 4),ID50 [5]
O=C(O)c1cn(C[C@H]2CC[C@H]3CN[C@H](C(=O)O)C[C@H]3C2)cn1,156 nM,134 µM,247 µM,236 µM,> 1000 µM,117 µM,48.5 µM,262 µM,
NS(=O)(=O)c1cccc2c1c([N+](=O)[O-])cc1nc(O)c(O)nc12 [NBQX],,1.6 µM,,,,,,,
CN(C)CCc1c[nH]c2ccc(Cn3cncn3)cc12 [RIZATRIPTAN],,,,,,,,,8 µg/kg
O=C(O)[C@@H]1C[C@H]2C[C@@H](CCc3nn[nH]n3)CC[C@H]2CN1 [TEZAMPANEL ANHYDROUS],4200 nM,9.2 µM,32 µM,> 100 µM,> 100 µM,,> 100 µM,50 µM,
